# Activity calls are given as the source filed them. No cut-off for these calls is given here.
# Columns and labels:
# Type in all cases: functional
# [1] = tested on: Trichoderma koningii; experiment: Antifungal activity against Trichoderma koningii assessed as radial growth at 5% after 72 hrs by poison food technique of Flack relative to control
# Procedure, shortened: (§1)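 Acetone stock added to molten sterilized PDA to final 0.5–7%, plated in 90 mm dishes with compound-free plates as control. Each plate was inoculated with a 9 mm disc from a 4-day-old culture, incubated at 25 ± 1 °C, and colony diameter measured at 24 h intervals. % inhibition = (control − treatment)/control × 100; three replicates averaged.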
# [2] = tested on: Trichoderma hamatum; experiment: Antifungal activity against Trichoderma hamatum assessed as radial growth at 1% after 24 hrs by poison food technique of Flack relative to control
# [3] = tested on: Trichoderma koningii; experiment: Antifungal activity against Trichoderma koningii assessed as radial growth at 5% after 24 hrs by poison food technique of Flack
# Procedure, shortened: (§2)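 Poisoned-food method: acetone stock mixed into molten sterilized potato dextrose agar to final 0.5, 1, 3, 5 or 7%, poured into 90 mm plates. Plates were inoculated with a 9 mm mycelial disc from a 4-day-old pure culture and incubated at 25 ± 1 °C. Colony diameter (mm) was read every 24 h; mean of three replicates.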
# [4] = tested on: Trichoderma koningii; experiment: Antifungal activity against Trichoderma koningii assessed as radial growth at 7% after 24 hrs by poison food technique of Flack; procedure, shortened: as §2
# [5] = tested on: Trichoderma koningii; experiment: Antifungal activity against Trichoderma koningii assessed as radial growth at 0.5% after 24 hrs by poison food technique of Flack relative to control; procedure, shortened: as §1
# [6] = tested on: Aspergillus niger; experiment: Antifungal activity against Aspergillus niger assessed as radial growth at 3% after 24 hrs by poison food technique of Flack
# Procedure, shortened: (§3)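 Poisoned-food assay on potato dextrose agar. Compound stock in acetone was added to molten sterilized PDA to a final 0.5, 1, 3, 5 or 7%, then 20 mL was poured per 90 mm plate. Each plate was inoculated with a 9 mm mycelial disc from a 4-day-old pure culture and incubated at 25 ± 1 °C. Colony diameter (mm) was read every 24 h; mean of three replicates.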
# [7] = tested on: Aspergillus niger; experiment: Antifungal activity against Aspergillus niger assessed as radial growth at 5% after 24 hrs by poison food technique of Flack; procedure, shortened: as §3
# [8] = tested on: Aspergillus niger; experiment: Antifungal activity against Aspergillus niger assessed as radial growth at 7% after 24 hrs by poison food technique of Flack; procedure, shortened: as §3
# [9] = tested on: Aspergillus niger; experiment: Antifungal activity against Aspergillus niger assessed as radial growth at 7% after 48 hrs by poison food technique of Flack; procedure, shortened: as §3
# [10] = tested on: Aspergillus niger; experiment: Antifungal activity against Aspergillus niger assessed as radial growth at 7% after 72 hrs by poison food technique of Flack; procedure, shortened: as §3
# [11] = tested on: Aspergillus niger; experiment: Antifungal activity against Aspergillus niger assessed as radial growth at 5% after 48 hrs by poison food technique of Flack relative to control
# [12] = tested on: Trichoderma hamatum; experiment: Growth promotion of Trichoderma hamatum assessed as radial growth at 1% after 24 hrs by poison food technique of Flack relative to control
# [13] = tested on: Trichoderma hamatum; experiment: Growth promotion of Trichoderma hamatum assessed as radial growth at 1% after 48 hrs by poison food technique of Flack relative to control
# [14] = tested on: Trichoderma hamatum; experiment: Growth promotion of Trichoderma hamatum assessed as radial growth at 0.5% after 24 hrs by poison food technique of Flack relative to control
# Procedure, shortened: (§4)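 Growth increase in poisoned PDA plates (acetone stock, final 0.5 or 1%) against untreated control plates. Inoculum was a 9 mm mycelial disc from a 4-day-old culture, incubated at 25 ± 1 °C, with colony diameter read every 24 h. Where treated growth exceeded control, percentage increase over control was recorded; average of three replicates.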
# [15] = tested on: Trichoderma hamatum; experiment: Growth promotion of Trichoderma hamatum assessed as radial growth at 0.5% after 48 hrs by poison food technique of Flack relative to control
# [16] = tested on: Trichoderma hamatum; experiment: Antifungal activity against Trichoderma hamatum assessed as radial growth at 5% after 24 hrs by poison food technique of Flack; procedure, shortened: as §2
# [17] = tested on: Trichoderma hamatum; experiment: Antifungal activity against Trichoderma hamatum assessed as radial growth at 5% after 48 hrs by poison food technique of Flack; procedure, shortened: as §2
# [18] = tested on: Trichoderma hamatum; experiment: Antifungal activity against Trichoderma hamatum assessed as radial growth at 7% after 48 hrs by poison food technique of Flack; procedure, shortened: as §2
# [19] = tested on: Aspergillus niger; experiment: Growth promotion of Aspergillus niger assessed as radial growth at 1% after 48 hrs by poison food technique of Flack relative to control; procedure, shortened: as §4
# [20] = tested on: Aspergillus niger; experiment: Growth promotion of Aspergillus niger assessed as radial growth at 1% after 72 hrs by poison food technique of Flack relative to control; procedure, shortened: as §4
# [21] = tested on: Trichoderma koningii; experiment: Growth promotion of Trichoderma koningii assessed as radial growth at 1% after 48 hrs by poison food technique of Flack relative to control
# [22] = tested on: Trichoderma koningii; experiment: Growth promotion of Trichoderma koningii assessed as radial growth at 0.5% after 24 hrs by poison food technique of Flack relative to control
# [23] = tested on: Trichoderma koningii; experiment: Growth promotion of Trichoderma koningii assessed as radial growth at 0.5% after 48 hrs by poison food technique of Flack relative to control
# [24] = tested on: Trichoderma koningii; experiment: Growth promotion of Trichoderma koningii assessed as radial growth at 0.5% after 72 hrs by poison food technique of Flack relative to control
# [25] = tested on: Trichoderma hamatum; experiment: Growth promotion of Trichoderma hamatum assessed as radial growth at 0.5% after 72 hrs by poison food technique of Flack relative to control
# [26] = tested on: Aspergillus niger; experiment: Growth promotion of Aspergillus niger assessed as radial growth at 0.5% after 24 hrs by poison food technique of Flack relative to control; procedure, shortened: as §4
# [27] = tested on: Aspergillus niger; experiment: Growth promotion of Aspergillus niger assessed as radial growth at 0.5% after 48 hrs by poison food technique of Flack relative to control; procedure, shortened: as §4
# [28] = tested on: Aspergillus niger; experiment: Growth promotion of Aspergillus niger assessed as radial growth at 0.5% after 72 hrs by poison food technique of Flack relative to control; procedure, shortened: as §4
# [29] = tested on: Trichoderma koningii; experiment: Growth promotion of Trichoderma koningii assessed as radial growth at 1% after 24 hrs by poison food technique of Flack relative to control
# [30] = tested on: Trichoderma koningii; experiment: Growth promotion of Trichoderma koningii assessed as radial growth at 1% after 72 hrs by poison food technique of Flack relative to control
# [31] = tested on: Trichoderma koningii; experiment: Antifungal activity against Trichoderma koningii assessed as radial growth at 3% after 24 hrs by poison food technique of Flack; procedure, shortened: as §2
# [32] = tested on: Trichoderma koningii; experiment: Antifungal activity against Trichoderma koningii assessed as radial growth at 5% after 48 hrs by poison food technique of Flack; procedure, shortened: as §2
# [33] = tested on: Trichoderma koningii; experiment: Antifungal activity against Trichoderma koningii assessed as radial growth at 7% after 48 hrs by poison food technique of Flack; procedure, shortened: as §2
# [34] = tested on: Trichoderma hamatum; experiment: Antifungal activity against Trichoderma hamatum assessed as radial growth at 7% after 72 hrs by poison food technique of Flack; procedure, shortened: as §2
# [35] = tested on: Aspergillus niger; experiment: Antifungal activity against Aspergillus niger assessed as radial growth at 5% after 48 hrs by poison food technique of Flack; procedure, shortened: as §3
# [36] = tested on: Aspergillus niger; experiment: Growth promotion of Aspergillus niger assessed as radial growth at 1% after 24 hrs by poison food technique of Flack relative to control; procedure, shortened: as §4
Compound,inhibition (INH) [1],inhibition (INH) [2],Activity [3],Activity [4],inhibition (INH) [5],Activity [8],Activity [9],Activity [10],inhibition (INH) [11],Activity [16],Activity [18],Activity [19],Activity [20],Activity [21],Activity [22],Activity [23],Activity [24],Activity [26],Activity [27],Activity [28],also measured
CCOC(=O)C1=C(C)NC(=O)NC1c1ccc(N(C)C)cc1 (configuration not stated),79.15%,0%,Active,Active,4%,Active,Active,Active,87.5%,,,,,,,,,,,,Activity [6]: Active; Activity [7]: Active; Activity [12]: 3.15%; Activity [13]: 1.5%; Activity [14]: 8.97%; Activity [15]: 3.3%
CCOC(=O)C1=C(C)NC(=S)NC1c1ccccc1O (configuration not stated),88.33%,49.73%,Active,Active,0%,,,,50%,Active,Active,94.34%,104.34%,113.53%,19.71%,53.12%,1.25%,90.09%,129.68%,93.61%,Activity [17]: Active; Activity [25]: 0.42%
CCOC(=O)C1=C(C)NC(=S)NC1c1ccccc1 (configuration not stated),79.82%,47.78%,,,0%,Active,Active,Active,54.54%,,Active,50%,75.75%,3.92%,36.06%,16.26%,2.97%,133%,96.9%,106.06%,Activity [29]: 26.94%; Activity [30]: 2.97%
CCOC(=O)C1=C(C)NC(=O)NC1c1ccccc1 (configuration not stated),91.53%,24.96%,Active,Active,5.66%,Active,,,81.17%,Active,Active,13.37%,7.76%,,,,,19.44%,64.39%,27.63%,Activity [31]: Active; Activity [32]: Active; Activity [33]: Active; Activity [34]: Active
CCOC(=O)C1=C(C)NC(=S)NC1c1ccc(N(C)C)cc1 (configuration not stated),88.29%,21.42%,,Active,0%,Active,Active,Active,100%,Active,Active,86.6%,92.07%,18.21%,15.38%,18.75%,2.7%,60%,103.2%,100%,Activity [17]: Active; Activity [7]: Active; Activity [35]: Active; Activity [30]: 1.35%
CCOC(=O)C1=C(C)NC(=O)NC1c1ccccc1O (configuration not stated),55.7%,21.05%,,Active,0%,Active,Active,,65.66%,,Active,,,,6.49%,11.97%,6.37%,3.2%,,,Activity [33]: Active; Activity [29]: 5.79%; Activity [36]: 7.4%; Activity [14]: 5.68%; Activity [15]: 19.53%; Activity [25]: 4.07%

# Reference: ChEMBL document CHEMBL1152173, “Synthesis and in vitro evaluation of the antifungal activities of dihydropyrimidinones” (2008)
